Source: ChEMBL document CHEMBL4346746, “Inhibition of 3-phosphoglycerate dehydrogenase (PHGDH) by indole amides abrogates de novo serine synthesis in cancer cells” (Bioorg Med Chem Lett, 2019)
pIC50: −log10 of the molar value. Active and inactive are the calls of the source. No cut-off for these calls is given here.

Experiments:
[1] = target: T1, D-3-phosphoglycerate dehydrogenase (Homo sapiens, UniProt O43175); test: Inhibition of PHGDH (unknown origin) using 140 nM of PHGDH and 3-PG as substrate incubated for 20 mins in presence of NAD+, PSAT1, PSPH by diaphorase and resazurin dye based fluorescence assay
T1 sequence (O43175 whole entry): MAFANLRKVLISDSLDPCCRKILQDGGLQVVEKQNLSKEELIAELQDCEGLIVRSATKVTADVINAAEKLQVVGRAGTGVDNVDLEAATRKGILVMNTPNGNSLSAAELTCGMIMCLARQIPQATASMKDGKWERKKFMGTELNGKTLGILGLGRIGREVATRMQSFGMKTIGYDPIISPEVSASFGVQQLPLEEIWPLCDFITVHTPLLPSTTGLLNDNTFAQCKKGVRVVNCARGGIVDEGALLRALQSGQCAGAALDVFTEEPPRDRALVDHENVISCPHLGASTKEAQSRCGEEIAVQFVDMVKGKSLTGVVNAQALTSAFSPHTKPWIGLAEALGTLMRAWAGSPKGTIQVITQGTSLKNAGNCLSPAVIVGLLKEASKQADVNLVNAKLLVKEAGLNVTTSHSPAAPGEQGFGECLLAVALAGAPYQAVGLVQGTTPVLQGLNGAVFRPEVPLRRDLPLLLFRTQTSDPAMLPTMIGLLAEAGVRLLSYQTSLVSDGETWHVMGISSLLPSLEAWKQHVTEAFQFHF

[2] = target: T2, D-3-phosphoglycerate dehydrogenase (Homo sapiens) (UniProt O43175); test: Inhibition of PHGDH-mediated serine synthesis in human Carney cells in serine free medium at uM preincubated for 1 hr followed by 13C6 labelled glucose addition and measured after 2 hrs by LC/MS analysis based 13C6-Glucose tracing assay relative control; assay type: cell-based; conditions: concentration not given here
T2 sequence (whole entry): T1 sequence (O43175 whole entry)
How it was run: (§1)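 Carney cells were pretreated with inhibitor for 1 h in the presence of 12C3-serine, then washed. They were labelled with 13C6-glucose medium for 2 h with inhibitor still present. 13C incorporation into serine was read by LC-MS; 3-PG and pyruvate labelling were also monitored.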

[3] = target: T2, D-3-phosphoglycerate dehydrogenase (Homo sapiens); test: Inhibition of PHGDH-mediated serine synthesis in human Carney cells in serine free medium at 1 uM preincubated for 1 hr followed by 13C6 labelled glucose addition and measured after 2 hrs by LC/MS analysis based 13C6-Glucose tracing assay relative control; assay type: cell-based; how it was run: as §1
Homo sapiens = organism: Homo sapiens; test: Antiproliferative activity against human Carney cells in serine free medium at 2 uM with media and test compound change for every 2 days and measured every 6 hrs by automated microscopic method; assay type: functional, cell-based
[4] = Effect on 3-PG level in human Carney cells in serine free medium assessed as 13C-labeling of 3-PG at 0.1 to 10 uM preincubated for 1 hr followed by 13C6 labelled glucose addition and measured after 2 hrs by LC/MS analysis; assay type: ADME, cell-based
How it was run: (§2)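 Carney cells were pretreated with inhibitor for 1 h in the presence of 12C3-serine, then washed. They were labeled with 13C6-glucose medium for 2 h with inhibitor still present. Label incorporation into 3-PG and pyruvate was measured by LC-MS, alongside serine labeling as the pathway read-out.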

[5] = Effect on pyruvate level in human Carney cells in serine free medium assessed as 13C-labeling of pyruvate at 0.1 to 10 uM preincubated for 1 hr followed by 13C6 labelled glucose addition and measured after 2 hrs by LC/MS analysis; assay type: ADME, cell-based; how it was run: as §2
[6] = target: Isocitrate dehydrogenase [NADP] cytoplasmic (Homo sapiens, UniProt O75874); test: Inhibition of recombinant human IDH1 expressed in Escherichia coli using isocitrate as substrate incubated for 30 mins followed by substrate addition
[7] = target: T3, Malate dehydrogenase, cytoplasmic (Homo sapiens, UniProt P40925); test: Inhibition of recombinant human MDH1 expressed in Escherichia coli using malate as substrate incubated for 30 mins followed by substrate addition
T3 sequence (P40925 whole entry): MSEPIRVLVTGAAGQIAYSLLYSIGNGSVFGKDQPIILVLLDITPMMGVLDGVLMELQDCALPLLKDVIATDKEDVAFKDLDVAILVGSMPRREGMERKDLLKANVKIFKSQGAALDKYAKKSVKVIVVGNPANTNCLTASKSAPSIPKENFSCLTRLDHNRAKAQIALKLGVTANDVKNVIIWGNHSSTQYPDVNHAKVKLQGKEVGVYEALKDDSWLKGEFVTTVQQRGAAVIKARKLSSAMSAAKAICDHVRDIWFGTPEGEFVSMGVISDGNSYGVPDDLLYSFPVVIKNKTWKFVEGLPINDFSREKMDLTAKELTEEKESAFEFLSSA

[8] = target: T2, D-3-phosphoglycerate dehydrogenase (Homo sapiens); test: Inhibition of PHGDH-mediated serine synthesis in human Carney cells in serine free medium at 10 uM preincubated for 1 hr followed by 13C6 labelled glucose addition and measured after 2 hrs by LC/MS analysis based 13C6-Glucose tracing assay relative control; assay type: cell-based; how it was run: as §1
[9] = Effect on 3-PG level in human Carney cells in serine free medium assessed as 13C-labeling of 3-PG at 0.1 to 20 uM preincubated for 1 hr followed by 13C6 labelled glucose addition and measured after 2 hrs by LC/MS analysis; assay type: ADME, cell-based; how it was run: as §2
[10] = Effect on pyruvate level in human Carney cells in serine free medium assessed as 13C-labeling of pyruvate at 0.1 to 20 uM preincubated for 1 hr followed by 13C6 labelled glucose addition and measured after 2 hrs by LC/MS analysis; assay type: ADME, cell-based; how it was run: as §2
[11] = target: L-lactate dehydrogenase A chain (Homo sapiens, UniProt P00338); test: Inhibition of recombinant human LDHA expressed in Escherichia coli using lactate as substrate incubated for 30 mins followed by substrate addition
[12] = target: T2, D-3-phosphoglycerate dehydrogenase (Homo sapiens); test: Inhibition of PHGDH-mediated serine synthesis in human Carney cells in serine free medium up to 40 uM preincubated for 1 hr followed by 13C6 labelled glucose addition and measured after 2 hrs by LC/MS analysis based 13C6-Glucose tracing assay; assay type: cell-based; how it was run: as §1
[13] = target: T2, D-3-phosphoglycerate dehydrogenase (Homo sapiens); test: Mixed type inhibition of PHGDH (unknown origin) assessed as decrease in substrate Vmax 3-PG as substrate incubated for 20 mins in presence of , PSAT1, PSPH and varying NAD+ by diaphorase and resazurin dye based fluorescence assay
[14] = target: T2, D-3-phosphoglycerate dehydrogenase (Homo sapiens); test: Mixed type inhibition of PHGDH (unknown origin) assessed as rightward shift in substrate Km using 3-PG as substrate incubated for 20 mins in presence of , PSAT1, PSPH and varying NAD+ by diaphorase and resazurin dye based fluorescence assay
[15] = Effect on 3-PG level in human Carney cells in serine free medium assessed as 13C-labeling of 3-PG at 1 to 40 uM preincubated for 1 hr followed by 13C6 labelled glucose addition and measured after 2 hrs by LC/MS analysis; assay type: ADME, cell-based; how it was run: as §2
[16] = target: T1, D-3-phosphoglycerate dehydrogenase; test: Inhibition of PHGDH (unknown origin) using 11 nM of PHGDH and 3-PG as substrate incubated for 20 mins in presence of NAD+, PSAT1, PSPH by diaphorase and resazurin dye based fluorescence assay
in vitro = conditions: PAMPA, pH 5
[17] = target: T1, D-3-phosphoglycerate dehydrogenase; test: Inhibition of PHGDH (unknown origin)
[18] = target: T2, D-3-phosphoglycerate dehydrogenase (Homo sapiens); test: Inhibition of PHGDH-mediated serine synthesis in human Carney cells in serine free medium at 40 uM preincubated for 1 hr followed by 13C6 labelled glucose addition and measured after 2 hrs by LC/MS analysis based 13C6-Glucose tracing assay relative control; assay type: cell-based; how it was run: as §1
[19] = target: T2, D-3-phosphoglycerate dehydrogenase (Homo sapiens); test: Inhibition of PHGDH-mediated serine synthesis in human Carney cells in serine free medium preincubated for 1 hr followed by 13C6 labelled glucose addition and measured after 2 hrs by LC/MS analysis based 13C6-Glucose tracing assay relative control; assay type: cell-based; how it was run: as §1
[20] = target: T2, D-3-phosphoglycerate dehydrogenase (Homo sapiens); test: Inhibition of PHGDH-mediated serine synthesis in human Carney cells in serine free medium at 1 to 40 uM preincubated for […] followed by 13C6 labelled glucose addition and measured after 2 hrs by LC/MS analysis based 13C6-Glucose tracing assay relative control; assay type: cell-based
[21] = Effect on pyruvate level in human Carney cells in serine free medium assessed as 13C-labeling of pyruvate at 1 to 40 uM preincubated for 1 hr followed by 13C6 labelled glucose addition and measured after 2 hrs by LC/MS analysis; assay type: ADME, cell-based; how it was run: as §2
[22] = Lipophilicity, log D of the compound at pH 7.4 by HPLC analysis; assay type: physicochemical; conditions: buffer
[23] = Apparent permeability across apical to basolateral side in MDCK cells overexpressing MDR1; assay type: ADME, cell-based, Canis lupus familiaris; conditions: dog
[24] = Efflux ratio of apparent permeability across basolateral to apical over apical to basolateral side in MDCK cells overexpressing MDR1; assay type: ADME, cell-based, Canis lupus familiaris; conditions: dog

Chain of Isocitrate dehydrogenase [NADP] cytoplasmic (O75874 whole entry): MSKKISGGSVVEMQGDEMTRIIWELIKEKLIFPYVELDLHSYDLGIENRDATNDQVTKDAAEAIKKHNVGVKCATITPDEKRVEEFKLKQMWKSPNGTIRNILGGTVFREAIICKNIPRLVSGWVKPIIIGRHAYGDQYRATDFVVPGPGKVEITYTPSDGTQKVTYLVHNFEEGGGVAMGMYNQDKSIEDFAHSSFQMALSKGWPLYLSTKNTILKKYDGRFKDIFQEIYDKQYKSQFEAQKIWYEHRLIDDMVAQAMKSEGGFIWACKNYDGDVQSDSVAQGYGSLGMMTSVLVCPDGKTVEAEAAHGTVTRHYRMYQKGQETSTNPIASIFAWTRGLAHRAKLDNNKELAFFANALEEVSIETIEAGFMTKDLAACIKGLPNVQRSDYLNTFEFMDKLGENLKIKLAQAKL

CC(=O)OC(C)OC(=O)C(c1ccc(C2(NC(=O)c3cc4c(Cl)c(Cl)ccc4n3C)COC2)cc1)c1cccnc1 (stereo not given)
pIC50 [1]: 5.84
inhibition [2]: 40%
inhibition [3]: < 100%
Activity (Homo sapiens): Active
Activity [4]: Non-Toxic
Activity [5]: Non-Toxic

Cn1c(CNC2(c3ccc(C(=O)O)cc3)COC2)cc2c(Cl)c(Cl)ccc21
pIC50 [1]: 3.68

Cn1c(C(=O)NC2(c3ccc(C(C(=O)O)c4cccnc4)cc3)COC2)cc2c(Cl)c(Cl)ccc21 (racemic)
pIC50 [6]: < 5.00
pIC50 [7]: < 5.00
inhibition [8]: 90%
Activity (Homo sapiens): Active
Activity [9]: Non-Toxic
Activity [10]: Non-Toxic

O=C1NC[C@@H](COc2cc3[nH]c(C(=O)N[C@H](CO)c4ccc(C(=O)O)cc4)cc3cc2Cl)O1
pIC50 [11]: < 5.00
pIC50 [6]: < 5.00
pIC50 [7]: < 5.00
inhibition [12]: inactive
inhibition [13]: Active
inhibition [14]: Active
Activity [15]: Non-Toxic

Cn1c(C(=O)NC2(c3ccc(CO)cc3)COC2)cc2c(Cl)c(Cl)ccc21
pIC50 [1]: 5.80

Cn1c(C(=O)NC2(c3ccc(C(=O)O)c(F)c3)COC2)cc2c(Cl)c(Cl)ccc21
pIC50 [16]: 7.43
Papp at 10 µM (in vitro): 15.2 ×10⁻⁶ cm/s

C#CSc1c(NC(=O)c2ccco2)sc(C(=O)OCC)c1C
pIC50 [17]: 4.48

Cn1c(C(=O)NC2(c3ccc(C(=O)O)cc3)COC2)cc2c(Cl)c(Cl)ccc21
inhibition [8]: 40%
inhibition [18]: 100%
inhibition [19]: Dose-dependent effect
inhibition [20]: Active
Activity [15]: Non-Toxic
Activity [21]: Non-Toxic

COc1cc2c(cc1Cl)cc(C(=O)NC(CO)c1ccc(C(=O)O)cc1)n2C (stereo not given)
pIC50 [1]: 6.63

CONC(=O)Cc1ccc(C2(NC(=O)c3cc4c(Cl)c(Cl)ccc4n3C)COC2)cc1
pIC50 [1]: 6.54

Cn1c(C(=O)NC2(c3ccc([C@H](O)c4cccnc4)cc3)COC2)cc2c(Cl)c(Cl)ccc21
pIC50 [1]: 6.00

COc1cc2c(cc1Cl)cc(C(=O)N[C@H](C)c1ccc(C(=O)O)cc1)n2C
pIC50 [1]: 6.63
logD [22]: 1.67
Papp [23]: 1.4 ×10⁻⁶ cm/s
Ratio [24]: 1.3

COc1cc2c(cc1Cl)cc(C(=O)NC(CN)c1ccc(C(=O)O)cc1)n2C (stereo not given)
pIC50 [1]: 4.63

Cn1c(C(=O)NC2(c3ccc(C(CC(=O)O)c4cccnc4)cc3)COC2)cc2c(Cl)c(Cl)ccc21 (stereo not given)
pIC50 [16]: 7.60

Cn1c(C(=O)NC2(c3ccc(C(=O)O)nc3)COC2)cc2c(Cl)c(Cl)ccc21
pIC50 [1]: 4.66

CCOC(=O)C(c1ccc(C2(NC(=O)c3cc4c(Cl)c(Cl)ccc4n3C)COC2)cc1)c1cccnc1 (stereo not given)
pIC50 [1]: 5.88
inhibition [8]: 70%
Activity [4]: Non-Toxic
Activity [5]: Non-Toxic

Cn1c(C(=O)NC2(c3ccc([C@@H](O)c4cccnc4)cc3)COC2)cc2c(Cl)c(Cl)ccc21
pIC50 [1]: 6.43
pIC50 [11]: < 5.00
pIC50 [6]: < 5.00
pIC50 [7]: < 5.00

Cn1c(C(=O)NC2(c3ccc(CC(=O)NS(C)(=O)=O)cc3)COC2)cc2c(Cl)c(Cl)ccc21
pIC50 [16]: 6.36

Cn1c(C(=O)NC2(c3ccc(CC(=O)O)c(F)c3)COC2)cc2c(Cl)c(Cl)ccc21
pIC50 [16]: 7.47
